In ChEMBL document CHEMBL3588823, “Design, synthesis and biological evaluation of novel 5-oxo-2-thioxoimidazolidine derivatives as potent androgen receptor antagonists” (Eur J Med Chem, 2015):

What was measured:
Androgen receptor [1] = target: T1, Androgen receptor (Homo sapiens, UniProt P10275); experiment: Antagonist activity at androgen receptor (unknown origin)
T1 sequence (P10275 whole entry): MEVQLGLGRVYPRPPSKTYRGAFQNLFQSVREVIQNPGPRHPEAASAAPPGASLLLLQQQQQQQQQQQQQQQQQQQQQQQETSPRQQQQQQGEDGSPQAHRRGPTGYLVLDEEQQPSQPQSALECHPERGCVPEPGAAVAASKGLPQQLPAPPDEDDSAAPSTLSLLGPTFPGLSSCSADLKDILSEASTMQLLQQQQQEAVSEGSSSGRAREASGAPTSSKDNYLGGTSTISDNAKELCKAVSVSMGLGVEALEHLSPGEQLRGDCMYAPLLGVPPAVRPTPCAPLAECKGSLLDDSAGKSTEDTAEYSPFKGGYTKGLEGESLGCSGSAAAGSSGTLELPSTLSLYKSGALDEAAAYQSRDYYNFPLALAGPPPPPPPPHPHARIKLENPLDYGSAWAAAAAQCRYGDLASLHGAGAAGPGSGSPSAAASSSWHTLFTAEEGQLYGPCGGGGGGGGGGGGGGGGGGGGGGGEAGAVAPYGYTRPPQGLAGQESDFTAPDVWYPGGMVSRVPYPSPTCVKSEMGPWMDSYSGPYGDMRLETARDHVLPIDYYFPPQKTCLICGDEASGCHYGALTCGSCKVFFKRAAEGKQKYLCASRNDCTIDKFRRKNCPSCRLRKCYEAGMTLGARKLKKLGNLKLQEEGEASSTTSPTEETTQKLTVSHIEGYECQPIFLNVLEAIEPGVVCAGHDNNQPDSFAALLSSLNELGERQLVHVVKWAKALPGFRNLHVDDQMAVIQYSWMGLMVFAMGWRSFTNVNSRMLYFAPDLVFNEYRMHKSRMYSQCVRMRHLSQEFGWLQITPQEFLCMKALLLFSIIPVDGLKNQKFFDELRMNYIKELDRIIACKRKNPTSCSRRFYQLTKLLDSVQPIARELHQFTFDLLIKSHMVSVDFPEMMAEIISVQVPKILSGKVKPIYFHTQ

LNCaP = experiment: Antiproliferative activity against human LNCAP cells after 3 days; assay type: functional, cell-based
How it was run: (§1)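 LNCaP cells seeded at 10,000 per well in RPMI 1640 with 10% charcoal-stripped serum and 1% AAS, then held 3 days at 37 °C. Medium was then replaced with serial compound dilutions, either without DHT (agonism mode) or with DHT (antagonism mode).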

[2] = Clearance in rat at 5 mg/kg, po; assay type: ADME, organism-based; settings: in vivo
How it was run: (§2)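 Rats (n = 3) were given a single 5 mg/kg oral dose in 0.5% HPMC. Blood was taken into EDTA tubes at 15 and 30 min and 1, 2, 4, 8 and 24 h. Plasma was obtained by centrifugation and proteins were precipitated with acetonitrile. Bioavailability was calculated against a 1 mg/kg iv dose.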

[3] = (§3) Tmax in rat at 5 mg/kg, po; assay type: ADME, organism-based; settings: in vivo; how it was run: as §2
[4] = Volume of distribution in rat at 1 mg/kg, iv; assay type: ADME, organism-based; settings: in vivo
How it was run: (§4)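 Rats (n = 3) were given a single 1 mg/kg iv dose in 20% hydroxypropyl-β-cyclodextrin. Blood was taken into EDTA tubes at 5, 15 and 30 min and 1, 2, 4, 8 and 24 h. Plasma was obtained by centrifugation and proteins were precipitated with acetonitrile before analysis.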

[5] = (§5) Half life in rat at 5 mg/kg, po; assay type: ADME, organism-based; settings: in vivo; how it was run: as §2
[6] = MRT (last) in rat at 5 mg/kg, po; assay type: ADME, organism-based; settings: in vivo; how it was run: as §2
[7] = (§6) Half life in rat at 1 mg/kg, iv; assay type: ADME, organism-based; settings: in vivo; how it was run: as §4
[8] = AUC (0 to time) in rat at 1 mg/kg, iv; assay type: ADME, organism-based; settings: in vivo
How it was run: (§7)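 Rats (n = 3) given a single 1 mg/kg iv dose in 20% HP-b-CD. Blood was drawn into EDTA tubes at 5, 15 and 30 min and at 1, 2, 4, 8 and 24 h. Plasma was separated by centrifugation, mixed with acetonitrile:H2O (1:1 v/v) and protein-precipitated with acetonitrile.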

[9] = MRT (last) in rat at 1 mg/kg, iv; assay type: ADME, organism-based; settings: in vivo; how it was run: as §4
[10] = (§8) Cmax in rat at 1 mg/kg, iv; assay type: ADME, organism-based; parameters: dose 1 mg/kg, route intravenous; settings: in vivo; how it was run: as §4
[11] = (§9) MRT (INF) in rat at 1 mg/kg, iv; assay type: ADME, organism-based; settings: in vivo; how it was run: as §4
[12] = Oral bioavailability in rat at 5 mg/kg; assay type: ADME, organism-based; settings: in vivo; how it was run: as §2
[13] = AUC (0 to time) in rat at 5 mg/kg, po; assay type: ADME, organism-based; settings: in vivo
How it was run: (§10)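 Rats (n = 3) received a single 5 mg/kg oral dose in 0.5% HPMC. EDTA blood samples were taken at 15 and 30 min and at 1, 2, 4, 8 and 24 h. Plasma was obtained by centrifugation, mixed with acetonitrile:H2O (1:1 v/v) and precipitated with acetonitrile.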

[14] = (§11) AUC (0 to infinity) in rat at 5 mg/kg, po; assay type: ADME, organism-based; parameters: dose 5 mg/kg, route oral, time infinity; settings: in vivo; how it was run: as §10
[15] = Tmax in rat at 1 mg/kg, iv; assay type: ADME, organism-based; settings: in vivo; how it was run: as §4
[16] = AUC (0 to infinity) in rat at 1 mg/kg, iv; assay type: ADME, organism-based; parameters: dose 1 mg/kg, route intravenous, time infinity; settings: in vivo; how it was run: as §7
[17] = (§12) Clearance in rat at 1 mg/kg, iv; assay type: ADME, organism-based; settings: in vivo; how it was run: as §4
[18] = (§13) Cmax in rat at 5 mg/kg, po; assay type: ADME, organism-based; parameters: dose 5 mg/kg, route oral; settings: in vivo; how it was run: as §2
[19] = MRT (INF) in rat at 5 mg/kg, po; assay type: ADME, organism-based; settings: in vivo; how it was run: as §2
Rattus norvegicus [20] = experiment: Volume of distribution in rat at 5 mg/kg, po; assay type: ADME, organism-based; settings: in vivo; how it was run: as §2
Rattus norvegicus [21] = experiment: as §3; assay type: ADME, organism-based; settings: in vivo; how it was run: as §2
Rattus norvegicus [22] = experiment: as §5; assay type: ADME, organism-based; settings: in vivo; how it was run: as §2
Rattus norvegicus [23] = experiment: as §6; assay type: ADME, organism-based; settings: in vivo; how it was run: as §4
Rattus norvegicus [24] = experiment: as §8; assay type: ADME, organism-based; parameters: dose 1 mg/kg, route intravenous; settings: in vivo; how it was run: as §4
Rattus norvegicus [25] = experiment: as §9; assay type: ADME, organism-based; settings: in vivo; how it was run: as §4
Rattus norvegicus [26] = experiment: as §11; assay type: ADME, organism-based; parameters: dose 5 mg/kg, route oral, time infinity; settings: in vivo; how it was run: as §10
Rattus norvegicus [27] = experiment: as §13; assay type: ADME, organism-based; parameters: dose 5 mg/kg, route oral; settings: in vivo; how it was run: as §2
Rattus norvegicus [28] = experiment: Volume of distribution at steady state in rat at 1 mg/kg, iv; assay type: ADME, organism-based; settings: in vivo; how it was run: as §4
Rattus norvegicus [29] = experiment: Volume of distribution at steady state in rat at 5 mg/kg, po; assay type: ADME, organism-based; settings: in vivo; how it was run: as §2
Rattus norvegicus [30] = experiment: as §12; assay type: ADME, organism-based; settings: in vivo; how it was run: as §4
Androgen receptor [31] = target: T1, Androgen receptor; experiment: Partial agonist activity at androgen receptor (unknown origin); how it was run: as §1
[32] = Homo sapiens, LNCaP, 72 h, read-out: IC50

## CNC(=O)c1ccc(N2C(=S)N(c3ccc(C#N)c(C(F)(F)F)c3)C(=O)C2(C)COC)cc1F (racemic)
Androgen receptor [1]
  Ki: 68 nM
LNCaP; [32]
  IC50: 344 nM

## N#Cc1ccc(N2C(=O)[C@]3(CCOC3)N(c3ccc(C(=O)O)c(F)c3)C2=S)cc1C(F)(F)F
[2]
  CL/F: 117 mL/min/kg
[3]
  Tmax: 0.42 h
[4]
  Vd: 8 L/kg
[5]
  half-life: 4 h
[6]
  MRT last: 3.5 h
[7]
  half-life: 3.3 h
[8]
  AUC: 497 ng·h/mL
[9]
  MRT last: 0.5 h
[10]
  Cmax: 1180 ng/mL
[11]
  MRT inf: 0.8 h
[12]
  bioavailability: 29%
[13]
  AUC: 716 ng·h/mL
[14]
  AUC(0-inf): 743 ng·h/mL
[15]
  Tmax: 4.98 min
Androgen receptor [1]
  Ki: Not Active
LNCaP; lncap
  IC50: Not Active
[16]
  AUC(0-inf): 509 ng·h/mL
[17]
  clearance: 33.3 mL/min/kg
[18]
  Cmax: 231 ng/mL
[19]
  MRT inf: 4.2 h
Rattus norvegicus [20]
  Vd: 38.4 L/kg

## CNC(=O)c1ccc(N2C(=S)N(c3ccc(C#N)c(C(F)(F)F)c3)C(=O)[C@@]2(C)COC)cc1F
Androgen receptor [1]
  Ki: 40.6 nM
LNCaP; [32]
  IC50: 185 nM

## CNC(=O)c1ccc(N2C(=S)N(c3ccc(C#N)c(C(F)(F)F)c3)C(=O)C23CN(C(c2ccccc2)c2ccccc2)C3)cc1F
Androgen receptor [1]
  Ki: Not Active
LNCaP; lncap
  IC50: Not Active

## CC(O)(CS(=O)(=O)c1ccc(F)cc1)C(=O)Nc1ccc(C#N)c(C(F)(F)F)c1 (stereo unspecified) [BICALUTAMIDE]
LNCaP; [32]
  IC50: 733 nM

## CNC(=O)c1ccc(N2C(=S)N(c3ccc(C#N)c(C(F)(F)F)c3)C(=O)[C@]2(C)COC)cc1F
Androgen receptor [1]
  Ki: 798 nM
LNCaP; [32]
  IC50: 3170 nM

## CNC(=O)c1ccc(N2C(=S)N(c3ccc(C#N)c(C(F)(F)F)c3)C(=O)[C@]23CCOC3)cc1F
Rattus norvegicus [21]
  Tmax: 2 h
[4]
  Vd: 2.3 L/kg
Rattus norvegicus [22]
  t1/2: 5.2 h
[6]
  MRT last: 6.9 h
Rattus norvegicus [23]
  t1/2: 4.1 h
[8]
  AUC: 2570 ng·h/mL
[9]
  MRT last: 4.8 h
Rattus norvegicus [24]
  Cmax: 531 ng/mL
Rattus norvegicus [25]
  MRT: 5.3 h
[12]
  bioavailability: 100%
[13]
  AUC: 13000 ng·h/mL
Rattus norvegicus [26]
  AUC: 13105 ng·h/mL
[15]
  Tmax: 4.98 min
Androgen receptor [1]
  Ki: 18.4 nM
LNCaP; [32]
  IC50: 79.2 nM
[16]
  AUC(0-inf): 2620 ng·h/mL
[17]
  clearance: 6.67 mL/min/kg
Rattus norvegicus [27]
  Cmax: 1062 ng/mL
[19]
  MRT inf: 7.2 h

## CNC(=O)c1ccc(N2C(=S)N(c3ccc(C#N)c(C(F)(F)F)c3)C(=O)C23CCOC3)cc1F (racemic)
Androgen receptor [1]
  Ki: 33.8 nM
LNCaP; [32]
  IC50: 196 nM

## COC(=O)c1ccc(N2C(=S)N(c3ccc(C#N)c(C(F)(F)F)c3)C(=O)[C@]23CCOC3)cc1F
[2]
  CL/F: 147 mL/min/kg
[3]
  Tmax: 1.67 h
[4]
  Vd: 46 L/kg
[5]
  half-life: 4.3 h
[6]
  MRT last: 4.6 h
[7]
  half-life: 17.1 h
[8]
  AUC: 599 ng·h/mL
[9]
  MRT last: 4.3 h
[10]
  Cmax: 518 ng/mL
Rattus norvegicus [25]
  MRT: 12.8 h
[12]
  bioavailability: 19%
[13]
  AUC: 570 ng·h/mL
[14]
  AUC(0-inf): 576 ng·h/mL
Rattus norvegicus [28]
  Vdss: 1.6 L/kg
[15]
  Tmax: 4.98 min
Androgen receptor [1]
  Ki: 11.9 nM
LNCaP; [32]
  IC50: 59 nM
[16]
  AUC(0-inf): 712 ng·h/mL
Rattus norvegicus [29]
  Vdss: 2 L/kg
Rattus norvegicus [30]
  CL: 28.3 mL/min/kg
[18]
  Cmax: 104 ng/mL
[19]
  MRT inf: 5 h
Rattus norvegicus [20]
  Vd: 53 L/kg

## CNC(=O)c1ccc(N2CC(=O)N(c3ccc(C#N)c(C(F)(F)F)c3)C2=S)cc1F
LNCaP; [32]
  IC50: > 10000 nM

## CNC(=O)c1ccc(N2C(=S)N(c3ccc(C#N)c(C(F)(F)F)c3)C(=O)C2(C)CO)cc1F (stereo unspecified)
Androgen receptor [31]
  Ki: 43.3 nM
LNCaP; [32]
  IC50: 212 nM

## CCOC(=O)CC1(C)C(=O)N(c2ccc(C#N)c(C(F)(F)F)c2)C(=S)N1c1ccc(C(=O)NC)c(F)c1 (racemic)
Androgen receptor [1]
  Ki: 236 nM
LNCaP; [32]
  IC50: 1380 nM

## CNC(=O)c1ccc(N2C(=S)N(c3ccc(C#N)c(C(F)(F)F)c3)C(=O)[C@H]2C)cc1F
Androgen receptor [31]
  Ki: 482 nM
LNCaP; [32]
  IC50: 1510 nM
